Data as given in ChEMBL document CHEMBL4842338, “System-oriented optimization of multi-target 2,6-diaminopurine derivatives: Easily accessible broad-spectrum antivirals active against flaviviruses, influenza virus and SARS-CoV-2” (Eur J Med Chem, 2021).
pIC50: −log10 of the molar value.

Columns and labels:
[1] = test system: Huh-7; assay: Cytotoxicity against human Huh-7 cells infected with SARS-COV-2 assessed as reduction in cell viability by celltiter-glo luminescent cell viability assay; assay type: cell-based; conditions: huh-7
How it was run: (§1)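 Compound-exposed cells assessed by CellTiter-Glo luminescence versus DMSO control; CC50 from dose-response.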

[2] = test system: SARS-CoV-2; assay: Antiviral activity against SARS-COV 2 infected in human Huh-7 cells assessed as inhibition of viral replication at MOI of 0.01 and incubated after 2 hrs post infection for 48 hrs by direct yield reduction assay; assay type: functional, organism-based; conditions: Severe acute respiratory syndrome coronavirus 2, Huh-7
[3] = Selectivity index, ratio of CC50 for human Huh-7 cells infected with SARS-COV-2 to IC50 for SARS-COV 2 infected in human Huh-7; assay type: toxicity; conditions: read-out: Selectivity Index
[4] = test system: Vero C1008; assay: (§2) Cytotoxicity against African green monkey Vero E6 cells infected with SARS-COV-2 by celltiter-glo luminescent cell viability assay; assay type: cell-based; conditions: chlorocebus sabaeus, vero c1008; how it was run: as §1
[5] = test system: Caco-2; assay: Cytotoxicity against human Caco2 cells infected with SARS-COV-2 assessed as reduction in cell viability by celltiter-glo luminescent cell viability assay; assay type: cell-based; how it was run: as §1
[6] = test system: SARS-CoV-2; assay: Antiviral activity against SARS-COV 2 infected in human Caco-2 cells assessed as inhibition of viral replication at MOI of 0.01 and incubated after 2 hrs post infection for 48 hrs by immunodetection assay; assay type: functional, organism-based; conditions: Severe acute respiratory syndrome coronavirus 2, Caco-2
[7] = Selectivity index, ratio of CC50 for human Caco-2 cells infected with SARS-COV-2 to IC50 of SARS-COV 2 infected in human Caco-2 cells; assay type: toxicity, cell-based; conditions: read-out: Selectivity Index
[8] = test system: SARS-CoV-2; assay: Antiviral activity against SARS-COV 2 infected in monkey Vero E6 cells assessed as inhibition of viral replication at MOI of 0.01 and incubated after 2 hrs post infection for 48 hrs by direct yield reduction assay; assay type: functional, organism-based; conditions: Severe acute respiratory syndrome coronavirus 2, Vero C1008
[9] = Selectivity index, ratio of CC50 for African green monkey Vero E6 cells infected with SARS-COV-2 to IC50 for SARS-COV 2 infected in monkey Vero E6 cells; assay type: toxicity, cell-based, Vero C1008; conditions: read-out: Selectivity Index
[10] = test system: Calu-3; assay: (§3) Cytotoxicity against human Calu-3 cells infected with SARS-COV-2 by celltiter-glo luminescent cell viability assay; assay type: cell-based; conditions: calu-3; how it was run: as §1
[11] = test system: SARS-CoV-2; assay: Antiviral activity against SARS-COV 2 infected in human Calu-3 cells assessed as inhibition of viral replication at MOI of 0.01 and incubated after 2 hrs post infection for 48 hrs by direct yield reduction assay; assay type: functional, organism-based; conditions: Severe acute respiratory syndrome coronavirus 2, Calu-3
[12] = Selectivity index, ratio of CC50 for human Calu-3 cells infected with SARS-COV-2 to IC50 for SARS-COV 2 infected in human Calu-3 cells; assay type: toxicity, cell-based; conditions: read-out: Selectivity Index
[13] = test system: SARS-CoV-2; assay: Antiviral activity against SARS-COV 2 infected in human Huh-7 cells; assay type: functional, organism-based; conditions: Severe acute respiratory syndrome coronavirus 2, Huh-7
[14] = test system: SARS-CoV-2; assay: Antiviral activity against SARS-COV 2 infected in human Caco-2 cells; assay type: functional, organism-based; conditions: Severe acute respiratory syndrome coronavirus 2, Caco-2
[15] = test system: SARS-CoV-2; assay: Antiviral activity against SARS-COV 2 infected in African green monkey Vero E6 cells; assay type: functional, organism-based; conditions: Severe acute respiratory syndrome coronavirus 2, Vero C1008
[16] = Selectivity index, ratio of CC50 for human A549 cells to IC50 for Influenza A Puerto Rico/8/34/H1N1 infected in human A549 cells; assay type: toxicity, cell-based; conditions: read-out: Selectivity Index
How it was run: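 MDCK or A549 cells (2.5 × 10⁵/well) infected with A/Puerto Rico/8/34 H1N1 for 1 h at 37 °C, then washed. Compound (0.5–20 μM) added in 2% FBS medium for 24 h, with DMSO final ≤0.2%. Virus in supernatants read by hemagglutination. CC₅₀ by MTT (2 × 10⁴ cells/well, same concentrations, 24 h, absorbance 570 nm). SI = CC₅₀/IC₅₀.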

[17] = test system: Influenza A virus; assay: Antiviral activity against Influenza A Puerto Rico/8/34/H1N1 infected in human A549 cells assessed as inhibition of viral replication after 24 hrs by hemagglutination assay; assay type: functional, organism-based; conditions: A/Puerto Rico/8/1934(H1N1), A549, 24 h
[18] = Cytotoxicity against human A549 cells assessed as reduction in cell viability measured after 24 hrs by MTT assay; assay type: cell-based; conditions: A549 cells
[19] = Cytotoxicity against human Huh-7 cells assessed as reduction in cell viability by Celltiter-Glo luminescent cell viability assay; assay type: cell-based; conditions: Huh-7 cells; how it was run: as §1
[20] = test system: dengue virus type 2; assay: Antiviral activity against Dengue virus serotype 2 New Guinea C infected in pre-seeded Huh-7 cells assessed as inhibition of viral replication incubated for 72 hrs by immunodetection based direct yield reduction assay; assay type: functional, organism-based; conditions: Dengue virus, New Guinea C, Huh-7, 72 h; read-out: IC50
[21] = test system: dengue virus type 2; assay: Antiviral activity against Dengue virus serotype 2 New Guinea C infected in pre-seeded Huh-7 cells assessed as inhibition of viral replication incubated for 72 hrs by immunodetection based plaque reduction assay; assay type: functional, organism-based; conditions: Huh-7, 72 h
[22] = Selectivity index, ratio of CC50 for human Huh-7 cells to IC50 for Dengue virus serotype 2 New Guinea C infected in pre-seeded Huh-7 cells assessed as inhibition of viral replication incubated for 72 hrs by immunodetection based secondary yield reduction assay; assay type: toxicity, cell-based; conditions: read-out: Selectivity Index
[23] = Selectivity index, ratio of CC50 for human Huh-7 cells to IC50 for Dengue virus serotype 2 New Guinea C infected in pre-seeded Huh-7 cells assessed as inhibition of viral replication incubated for 72 hrs by immunodetection based direct yield reduction assay; assay type: toxicity, cell-based; conditions: read-out: Selectivity Index
How it was run: (§4)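 Direct yield reduction in Huh7 cells (7000/well), infected with 50 TCID₅₀ of DENV or ZIKV, or 25 TCID₅₀ of WNV. Adsorption 1 h at 37 °C, then virus removed and serial compound dilutions added. Incubated 72 h (DENV, ZIKV) or 48 h (WNV). Viral antigen immunodetected on the monolayer. IC₅₀ by non-linear regression, mean of three experiments. SI = CC₅₀ (Huh7, CellTiter-Glo luminescence)/IC₅₀.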

[24] = Selectivity index, ratio of CC50 for human Huh-7 cells to IC50 for Dengue virus serotype 2 New Guinea C infected in pre-seeded Huh-7 cells assessed as inhibition of viral replication incubated for 72 hrs by immunodetection based plaque reduction assay; assay type: toxicity, cell-based; conditions: read-out: Selectivity Index
[25] = test system: Zika virus; assay: Antiviral activity against Zika virus H/PF/2013 infected in pre-seeded Huh-7 cells assessed as inhibition of viral replication incubated for 72 hrs by immunodetection based secondary yield reduction assay; assay type: functional, organism-based; conditions: H/PF/2013, Huh-7, 72 h
[26] = test system: Zika virus; assay: Antiviral activity against Zika virus H/PF/2013 infected in pre-seeded Huh-7 cells assessed as inhibition of viral replication incubated for 72 hrs by immunodetection based direct yield reduction assay; assay type: functional, organism-based; conditions: H/PF/2013, Huh-7, 72 h; how it was run: as §4
[27] = test system: Zika virus; assay: Antiviral activity against Zika virus H/PF/2013 infected in pre-seeded Huh-7 cells assessed as inhibition of viral replication incubated for 72 hrs by immunodetection based plaque reduction assay; assay type: functional, organism-based; conditions: H/PF/2013, Huh-7, 72 h
[28] = Selectivity index, ratio of CC50 for human Huh-7 cells to IC50 for Zika virus H/PF/2013 infected in pre-seeded Huh-7 cells assessed as inhibition of viral replication incubated for 72 hrs by immunodetection based secondary yield reduction assay; assay type: toxicity, cell-based; conditions: read-out: Selectivity Index
[29] = Selectivity index, ratio of CC50 for human Huh-7 cells to IC50 for Zika virus H/PF/2013 infected in pre-seeded Huh-7 cells assessed as inhibition of viral replication incubated for 72 hrs by immunodetection based direct yield reduction assay; assay type: toxicity, cell-based; conditions: read-out: Selectivity Index; how it was run: as §4
[30] = Selectivity index, ratio of CC50 for human Huh-7 cells to IC50 for Zika virus H/PF/2013 infected in pre-seeded Huh-7 cells assessed as inhibition of viral replication incubated for 72 hrs by immunodetection based plaque reduction assay; assay type: toxicity, cell-based; conditions: read-out: Selectivity Index
[31] = test system: West Nile virus; assay: Antiviral activity against West Nile virus lineage 1 (Italy/2009) infected in pre-seeded Huh-7 cells assessed as inhibition of viral replication incubated for 48 hrs by immunodetection based direct yield reduction assay; assay type: functional, organism-based; conditions: West Nile virus, lineage 1 (Italy/2009), Huh-7, 48 h; read-out: IC50
[32] = test system: West Nile virus; assay: Antiviral activity against West Nile virus lineage 1 (Italy/2009) infected in pre-seeded Huh-7 cells assessed as inhibition of viral replication incubated for 48 hrs by immunodetection based plaque reduction assay; assay type: functional, organism-based; conditions: Huh-7, 48 h
[33] = Selectivity index, ratio of CC50 for human Huh-7 cells to IC50 for West Nile virus lineage 1 (Italy/2009) infected in pre-seeded Huh-7 cells assessed as inhibition of viral replication incubated for 48 hrs by immunodetection based direct yield reduction assay; assay type: toxicity, cell-based; conditions: read-out: Selectivity Index; how it was run: as §4
[34] = Selectivity index, ratio of CC50 for human Huh-7 cells to IC50 for West Nile virus lineage 1 (Italy/2009) infected in pre-seeded Huh-7 cells assessed as inhibition of viral replication incubated for 48 hrs by immunodetection based plaque reduction assay; assay type: toxicity, cell-based; conditions: read-out: Selectivity Index
[35] = Cytotoxicity against MDCK cells assessed as reduction in cell viability measured after 24 hrs by MTT assay; assay type: cell-based, Canis lupus familiaris; conditions: dog, MDCK cells
[36] = test system: Influenza A virus; assay: Antiviral activity against Influenza A Puerto Rico/8/34/H1N1 infected in MDCK cells assessed as inhibition of viral replication measured in supernatants of infected cells after 24 hrs by hemagglutination assay; assay type: functional, organism-based; conditions: A/Puerto Rico/8/1934(H1N1)
[37] = as §2; assay type: cell-based, Vero C1008; conditions: chlorocebus sabaeus, Vero E6 cells infected with SARS-COV-2; how it was run: as §1
[38] = as §3; assay type: cell-based; conditions: Calu-3 cells infected with SARS-COV-2; how it was run: as §1
[39] = test system: SARS-CoV-2; assay: Antiviral activity against SARS-COV 2 infected in human Calu-3 cells assessed as inhibition of viral replication at MOI of 0.01 followed by removal of test compound after cell virus adsorption incubated for 72 hrs by ENTRY-DYRA method; assay type: functional, organism-based; conditions: Severe acute respiratory syndrome coronavirus 2, Calu-3, 72 h

CCC(CC)COC(=O)[C@H](C)N[P@](=O)(OC[C@H]1O[C@@](C#N)(c2ccc3c(N)ncnn23)[C@H](O)[C@@H]1O)Oc1ccccc1 [REMDESIVIR]
CC50 [1]: 77 µM | pIC50 [2]: 8.40 | selectivity ratio [3]: 19200 | CC50 [4]: 166 µM | CC50 [5]: 80 µM | pIC50 [6]: 8.00 | selectivity ratio [7]: 8000 | pIC50 [8]: 5.22 | selectivity ratio [9]: 28 | CC50 [10]: 97 µM | pIC50 [11]: 6.96 | selectivity ratio [12]: 882 | pIC50 [13]: 8.70 | pIC50 [14]: 6.42 | pIC50 [15]: 4.57

NC(=O)c1ncn([C@@H]2O[C@H](CO)[C@@H](O)[C@H]2O)n1 [RIBAVIRIN]
selectivity ratio [16]: > 1.3 | pIC50 [17]: 4.43 | CC50 at 24 h [18]: > 50 µM | CC50 [19]: 200 µM | pIC50 [20]: 5.12 | pIC50 [21]: 5.39 | selectivity ratio at 72 h [22]: 50 | selectivity ratio at 72 h [23]: 26 | selectivity ratio at 72 h [24]: 49 | pIC50 [25]: 5.36 | pIC50 [26]: 5.42 | pIC50 [27]: 5.66 | selectivity ratio at 72 h [28]: 45 | selectivity ratio at 72 h [29]: 53 | selectivity ratio at 72 h [30]: 91 | pIC50 [31]: 5.02 | pIC50 [32]: 5.17 | selectivity ratio at 48 h [33]: 21 | selectivity ratio at 48 h [34]: 30 | CC50 at 24 h [35]: > 50 µM | pIC50 [36]: 5.02 | CC50 [37]: > 400 µM | pIC50 [8]: 3.96

CN(C)C(=O)COC(=O)Cc1ccc(OC(=O)c2ccc(NC(=N)N)cc2)cc1 [CAMOSTAT]
CC50 [38]: 200 µM | pIC50 [11]: 6.09 | selectivity ratio [12]: 243 | pIC50 [39]: 7.40
